Activity calls are given as the source filed them. No cut-off for these calls is given here.
Experiments:
Rattus norvegicus [1] = assay: Toxicity in rat allografted with cytoxan-resistant rat Walker 256 cells intramuscularly assessed as change in body weight at 0.5 mg/kg, qd administered for 5 days; format: organism-based; design: dose 0.5 mg/kg, route intramuscular; conditions: in vivo, im, 120 h
In short: (§1)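 Walker 256 carcinoma solid-tumour system in rats (parent line, or the line resistant to cytoxan). Dosing was one injection per day for 5 days. Toxicity was taken as the average net body-weight change of the treated group minus the average net weight change of the untreated tumour-bearing controls, in grams.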

Rattus norvegicus [2] = assay: Toxicity in rat allografted with rat Walker 256 cells intramuscularly assessed as change in body weight at 0.125 mg/kg, qd administered for 5 days; format: organism-based; design: dose 0.125 mg/kg, route intramuscular; conditions: in vivo, im, 120 h; in short: as §1
[3] = Therapeutic index, ratio of LD50 for rat allografted with rat Walker 256 cells to ED10 for antitumor activity against rat Walker 256 cells intramuscularly allografted in rat; format: cell-based; conditions: read-out: TI
In short: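 Therapeutic index is LD50/ED10 in the Walker 256 solid tumour system. ED10 is the dose giving a 10% tumour weight reduction, with values extrapolated from dose-response data.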

Rattus norvegicus [4] = assay: Toxicity in rat allografted with cytoxan-resistant rat Walker 256 cells intramuscularly assessed as change in body weight at 0.12 mg/kg, qd administered for 5 days; format: organism-based; design: dose 0.12 mg/kg, route intramuscular; conditions: in vivo, im, 120 h
In short: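 Cytoxan-resistant Walker 256 solid tumour in rats, one injection daily for 5 days. Toxicity is the average net body-weight change of the treated group minus that of the untreated controls, in grams.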

W256 [5] = assay: Antitumor activity against rat Walker 256 cells intramuscularly allografted in rat assessed as survival rate at 0.031 mg/kg, qd administered for 5 days; format: functional, organism-based; design: dose 0.031 mg/kg
In short: (§2)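 Rats bearing Walker 256 carcinoma as a solid tumor; lines 1-8 use a cytoxan-resistant Walker 256 subline. Dosed once daily for 5 days. Treated (T) and untreated control (C) groups are compared, and the response is given as T/C percentage, reflecting increase in survival time. Host weight change is the average weight change of the test group minus that of the controls, in grams.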

W256 [6] = assay: Antitumor activity against cytoxan-resistant rat Walker 256 cells intramuscularly allografted in rat assessed as tumor growth inhibition at 0.5 mg/kg, qd administered for 5 days relative to control; format: functional; conditions: W256, im, 120 h, route intramuscular, read-out: TGI
In short: (§3)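 Dosed once daily for 5 days. Response is tumor progression in treated (T) versus untreated control (C) animals, expressed as T/C percentage. Host weight change is reported as the average net weight change of the test group minus that of the controls, in grams.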

W256 [7] = assay: Antitumor activity against rat Walker 256 cells intramuscularly allografted in rat assessed as tumor growth inhibition at 1 mg/kg, qd administered for 5 days relative to control; format: functional; conditions: W256, im, 120 h, route intramuscular, read-out: TGI; in short: as §3
W256 [8] = assay: Antitumor activity against rat Walker 256 cells intramuscularly allografted in rat assessed as tumor growth inhibition at 0.25 mg/kg, qd administered for 5 days relative to control; format: functional; conditions: W256, im, 120 h, route intramuscular, read-out: TGI; in short: as §3
W256 [9] = assay: Antitumor activity against cytoxan-resistant rat Walker 256 cells intramuscularly allografted in rat assessed as survival rate at 0.5 mg/kg, qd administered for 5 days; format: functional, organism-based; design: dose 0.5 mg/kg; in short: as §2
W256 [10] = assay: Antitumor activity against rat Walker 256 cells intramuscularly allografted in rat assessed as survival rate at 0.5 mg/kg, qd administered for 5 days; format: functional, organism-based; design: dose 0.5 mg/kg; in short: as §2
W256 [11] = assay: Antitumor activity against cytoxan-resistant rat Walker 256 cells intramuscularly allografted in rat assessed as survival rate at 0.25 mg/kg, qd administered for 5 days; format: functional, organism-based; design: dose 0.25 mg/kg; in short: as §2
Rattus norvegicus [12] = assay: Toxicity in rat allografted with rat Walker 256 cells intramuscularly assessed as change in body weight at 0.062 mg/kg, qd administered for 5 days; format: organism-based; design: dose 0.062 mg/kg, route intramuscular; conditions: in vivo, im, 120 h; in short: as §1
W256 [13] = assay: Antitumor activity against rat Walker 256 cells intramuscularly allografted in rat assessed as tumor growth inhibition at 0.062 mg/kg, qd administered for 5 days relative to control; format: functional; conditions: W256, im, 120 h, route intramuscular, read-out: TGI; in short: as §3
Rattus norvegicus [14] = species on record: Rattus norvegicus; assay: Toxicity in Wistar-Furth rat assessed as effect on ovary measured for 24 hrs; format: organism-based, Female gonad; conditions: in vivo
In short: (§4)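 Wistar-Furth rats were injected daily for 5 days at the antifertility-study doses of 1 or 5 mg/kg, depending on agent. Testes or ovaries were taken at sacrifice after 1, 3 or 24 h. Cryostat frozen sections were fixed in 95% alcohol for 10 min and stained with acridine orange (DNA green, RNA red). Results were compared with untreated controls.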

Rattus norvegicus [15] = assay: Toxicity in rat allografted with rat Walker 256 cells intramuscularly assessed as change in body weight at 0.031 mg/kg, qd administered for 5 days; format: organism-based; design: dose 0.031 mg/kg, route intramuscular; conditions: in vivo, im, 120 h; in short: as §1
W256 [16] = assay: Antitumor activity against cytoxan-resistant rat Walker 256 cells intramuscularly allografted in rat assessed as tumor growth inhibition at 0.12 mg/kg, qd administered for 5 days relative to control; format: functional; conditions: W256, im, 120 h, route intramuscular, read-out: TGI; in short: as §3
W256 [17] = assay: Antitumor activity against rat Walker 256 cells intramuscularly allografted in rat assessed as survival rate at 0.125 mg/kg, qd administered for 5 days; format: functional, organism-based; design: dose 0.125 mg/kg; in short: as §2
Rattus norvegicus [18] = assay: Toxicity in rat allografted with cytoxan-resistant rat Walker 256 cells intramuscularly assessed as change in body weight at 1 mg/kg, qd administered for 5 days; format: organism-based; design: dose 1 mg/kg, route intramuscular; conditions: in vivo, im, 120 h; in short: as §1
Rattus norvegicus [19] = species on record: Rattus norvegicus; assay: Toxicity in Wistar-Furth rat assessed as decrease in mature spermatocytes measured for 24 hrs; format: organism-based; conditions: in vivo; in short: as §4
Rattus norvegicus [20] = assay: Toxicity in rat allografted with rat Walker 256 cells intramuscularly assessed as change in body weight at 0.25 mg/kg, qd administered for 5 days; format: organism-based; design: dose 0.25 mg/kg, route intramuscular; conditions: in vivo, im, 120 h; in short: as §1
W256 [21] = assay: Antitumor activity against cytoxan-resistant rat Walker 256 cells intramuscularly allografted in rat assessed as tumor growth inhibition at 1 mg/kg, qd administered for 5 days relative to control; format: functional; conditions: W256, im, 120 h, route intramuscular, read-out: TGI; in short: as §3

With C=CCN(CC=C)P(=O)(N1CC1)N1CC1 the Activity (Rattus norvegicus [1]) was -13 g, the Activity (Rattus norvegicus [2]) was -1 g and the selectivity ratio [3] was 10. The Activity (Rattus norvegicus [4]) was -14 g, the Activity (W256 [5]) was “Active” and the inhibition in vivo at 0.5 mg/kg (W256 [6]) was 58%. The inhibition in vivo at 1 mg/kg (W256 [7]) was 0%, the inhibition in vivo at 0.25 mg/kg (W256 [8]) was 0% and the Activity (W256 [9]) was “Active”. For the same compound, the Activity (W256 [10]) was “Active”, the Activity (W256 [11]) was “Active” and the Activity (Rattus norvegicus [12]) was -5 g. For the same compound, the inhibition in vivo at 0.062 mg/kg (W256 [13]) was 7%, the Activity (Rattus norvegicus [14]) was “Non-toxic” and the Activity (Rattus norvegicus [15]) was 0 g. The inhibition in vivo at 0.12 mg/kg (W256 [16]) was 98%, the Activity (W256 [17]) was “Active” and the Activity (Rattus norvegicus [18]) was -13 g. The Activity (Rattus norvegicus [19]) was “Non-toxic”, the Activity (Rattus norvegicus [20]) was -12 g and the inhibition in vivo at 1 mg/kg (W256 [21]) was 40%.

Reference: ChEMBL document CHEMBL3272018, “Synthesis of aziridinylallylaminophosphine oxides and sulfides as potential adjuvant cancer chemotherapeutic agents” (J Med Chem, 1976)
